Consider four compounds from ChEMBL document CHEMBL1143238, “Oxazaborolidine derivatives inducing autoinducer-2 signal transduction in Vibrio harveyi” (2008).

≈ marks a conversion by molar mass, not a printed value. Calls of active or inactive are those of the source. The calls are words filed in the database; no cut-off is given here.

In assay [1] the test system is Vibrio harveyi. Briefly: Induction of bioluminescence in Vibrio harveyi BB170 mutant (sensor 1-, sensor 2+) at 600 uM. In kind it is functional, organism-based. The essentials:
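Strain was grown in AB medium at 30 °C with shaking to 1.5–2.5 · 10^9 CFU/ml (15–16 h), then diluted 1:5000 or 1:10,000 into fresh AB medium containing compound. Incubation was at 30 °C for about 7 h with luminescence monitoring. Light was normalized to CFU or OD595. Fold induction over endogenous luminescence was taken at the minimum-luminescence point (3–4 h). Negative control was fresh AB medium; positive control was 10% v/v BB152 spent medium.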

Assay [2] deals with Vibrio harveyi. Briefly: Antibacterial activity against Vibrio harveyi BB886 mutant after 18 hrs. The class given is functional. In a few lines:
(§1)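 Strains were grown aerobically at 30 °C with shaking in AB medium. Growth was read as OD595 after 18 h incubation. Each experiment was run in triplicate and repeated three times.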

Assay [3] deals with Vibrio harveyi. The assay can be described thus: Antibacterial activity against Vibrio harveyi MM77 mutant after 18 hrs. In kind it is functional. In a few lines:
as §1

Assay [4] relates to Vibrio harveyi. Briefly: Antibacterial activity against Vibrio harveyi BB170 mutant after 18 hrs. In kind it is functional. In a few lines: as §1

Take `C[C@H]1[C@@H](c2ccccc2)OB(c2ccccc2)N1C`: the result with Vibrio harveyi [1] was Active.

Turning to `CC1(C)COB(c2ccccc2)N1`, the MIC in the assay with Vibrio harveyi [2] was determined as 5 mM (≈ 875 µg/mL); with Vibrio harveyi [3] it was 10 mM (≈ 1750 µg/mL).

As to `C[C@H]1NB(c2ccccc2)O[C@@H]1c1ccccc1`, the minimal inhibitory concentration (MIC) in the assay with Vibrio harveyi [4], with Vibrio harveyi [2] and in the assay with Vibrio harveyi [3] was 10 mM (≈ 2370 µg/mL) throughout.

Turning to `CCCCB1O[C@H](c2ccccc2)[C@H](C)N1C`, the MIC against Vibrio harveyi [2] and against Vibrio harveyi [3] was 10 mM (≈ 2310 µg/mL) throughout.

In general, MIC refers to the lowest concentration that inhibits growth of the organism. A lower MIC goes with a more susceptible organism.
